Activity calls are given as the source filed them. No cut-off for these calls is given here.
How the values were obtained:
[1] = molecular target: T1, RAS guanyl-releasing protein 1 (Homo sapiens, UniProt O95267); assay: Displacement of [3H]PDBu from recombinant RasGRP1 C1 domain (unknown origin) after 10 mins by scintillation counting analysis in presence of phosphatidylserine
T1 sequence (O95267 whole entry): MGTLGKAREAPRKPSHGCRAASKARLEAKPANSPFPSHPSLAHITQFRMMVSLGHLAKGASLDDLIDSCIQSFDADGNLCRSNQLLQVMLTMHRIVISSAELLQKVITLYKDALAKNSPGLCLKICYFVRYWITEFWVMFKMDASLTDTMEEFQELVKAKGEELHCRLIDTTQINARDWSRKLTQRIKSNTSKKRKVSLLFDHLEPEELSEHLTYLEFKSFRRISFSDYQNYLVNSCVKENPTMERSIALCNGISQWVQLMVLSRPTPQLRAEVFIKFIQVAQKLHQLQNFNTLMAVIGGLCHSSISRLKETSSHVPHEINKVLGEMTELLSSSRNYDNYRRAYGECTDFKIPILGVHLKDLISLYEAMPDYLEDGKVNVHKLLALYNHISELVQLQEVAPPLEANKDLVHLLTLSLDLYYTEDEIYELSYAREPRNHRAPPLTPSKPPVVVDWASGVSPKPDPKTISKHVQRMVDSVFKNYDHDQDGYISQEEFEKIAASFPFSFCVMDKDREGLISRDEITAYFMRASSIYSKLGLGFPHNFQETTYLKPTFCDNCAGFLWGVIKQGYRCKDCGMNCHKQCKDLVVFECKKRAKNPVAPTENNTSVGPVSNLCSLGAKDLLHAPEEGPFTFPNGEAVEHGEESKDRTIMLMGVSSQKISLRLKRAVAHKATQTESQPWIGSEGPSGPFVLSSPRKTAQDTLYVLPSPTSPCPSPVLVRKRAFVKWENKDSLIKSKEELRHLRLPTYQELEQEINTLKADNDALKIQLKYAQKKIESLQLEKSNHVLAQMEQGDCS
Method in brief: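 [3H]PDBu binding competition with 100 μg/ml phosphatidylserine present; PKCα and RasGRP1-C1 assayed at 37°C for stability. Values are mean ± SEM of triplicate independent experiments.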

Homo sapiens = organism: Homo sapiens; assay: Selectivity ratio of Ki for recombinant human PKC-alpha to Ki for recombinant RasGRP1 C1 domain (unknown origin)
[2] = molecular target: T2, Ras guanyl-releasing protein 3 (Homo sapiens) (UniProt Q8IV61); assay: Activation of RasGRP3 (unknown origin) overexpressed in HEK293 cells assessed as protein phosphorylation at T133 at 0.1 to 30 uM after 30 mins by Western blot analysis; assay type: cell-based
T2 sequence (whole entry): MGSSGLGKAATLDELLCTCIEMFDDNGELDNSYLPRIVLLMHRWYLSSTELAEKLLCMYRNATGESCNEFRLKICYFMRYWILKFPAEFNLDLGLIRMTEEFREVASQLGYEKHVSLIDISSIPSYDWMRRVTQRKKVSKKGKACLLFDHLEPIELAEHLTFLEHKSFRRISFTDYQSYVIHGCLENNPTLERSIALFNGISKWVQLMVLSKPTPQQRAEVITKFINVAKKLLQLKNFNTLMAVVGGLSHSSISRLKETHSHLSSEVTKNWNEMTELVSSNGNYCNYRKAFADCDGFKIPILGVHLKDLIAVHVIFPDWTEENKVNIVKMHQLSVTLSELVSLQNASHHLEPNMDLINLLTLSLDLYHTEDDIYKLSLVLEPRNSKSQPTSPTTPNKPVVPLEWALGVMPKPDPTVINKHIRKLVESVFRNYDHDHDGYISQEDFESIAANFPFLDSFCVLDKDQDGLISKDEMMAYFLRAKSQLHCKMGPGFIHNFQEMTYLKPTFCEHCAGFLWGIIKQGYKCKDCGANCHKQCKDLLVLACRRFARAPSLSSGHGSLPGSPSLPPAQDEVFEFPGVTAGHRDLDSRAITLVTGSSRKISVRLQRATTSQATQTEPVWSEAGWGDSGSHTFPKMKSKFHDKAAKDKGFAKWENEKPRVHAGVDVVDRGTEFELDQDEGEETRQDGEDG

[3] = molecular target: T2, Ras guanyl-releasing protein 3 (Homo sapiens); assay: Activation of RasGRP3 (unknown origin) overexpressed in HEK293 cells assessed as ERK1/2 phosphorylation at 0.1 to 30 uM after 30 mins by Western blot analysis; assay type: cell-based
[4] = molecular target: Protein kinase C (PKC) (Homo sapiens) (UniProt O94806+P41743+P17252+P05129+Q05655+P05771+Q05513+Q02156+P24723+Q15139+Q04759); assay: Activation of PKC in human Ramos cells assessed as PKD1 phosphorylation at S744/S748 at 10000 nM after 30 mins by Western blot analysis; assay type: cell-based
Method in brief: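 Ramos cells in RPMI-1640 with 10% FBS and 1% L-glutamine, plated at 300,000 cells/ml, were exposed after 24 h to 0.01, 0.1, 1 and 10 μM compound for 30 min. Lysates were made in PBS with 0.5% Triton X-100 and sonicated. 7.5 μg protein was run on 10% Tris-glycine gels, blotted to nitrocellulose, probed overnight with phospho-specific primary antibodies and detected by ECL.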

[5] = molecular target: Protein kinase C delta type (Homo sapiens) (UniProt Q05655); assay: Binding affinity to recombinant human GFP-tagged PKC-delta expressed in human LNCAP cells assessed as induction of protein translocation from plasma membrane to internal membrane at 10000 nM after 2 to 10 mins by confocal microscopic analysis; assay type: cell-based
Method in brief: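 LNCaP cells were transiently transfected with human GFP-PKCδ or GFP-RasGRP3 and imaged 24 h later by live confocal microscopy (488 nm excitation) every 30 s for 30 min after 10 μM ligand. Distribution was assessed from representative images. n = 3–6.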

Lipid bilayer = assay: Binding affinity to NBD-PE embedded 9:1 DMPC/DMPG giant vesicle at 6.05 uM by FRET analysis
Method in brief: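 Giant vesicles containing NBD-PE (100:1 phospholipid:fluorophore) were mixed with 6.05 μM compound from DMSO stock in Tris/sucrose/KCl buffer pH 7.4. NBD-PE emission was recorded after excitation at 330–370 nm, the indole excitation range. Triton addition served as the disruption control.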

Protein kinase C delta type (Homo sapiens), sequence (Q05655 whole entry, looked up): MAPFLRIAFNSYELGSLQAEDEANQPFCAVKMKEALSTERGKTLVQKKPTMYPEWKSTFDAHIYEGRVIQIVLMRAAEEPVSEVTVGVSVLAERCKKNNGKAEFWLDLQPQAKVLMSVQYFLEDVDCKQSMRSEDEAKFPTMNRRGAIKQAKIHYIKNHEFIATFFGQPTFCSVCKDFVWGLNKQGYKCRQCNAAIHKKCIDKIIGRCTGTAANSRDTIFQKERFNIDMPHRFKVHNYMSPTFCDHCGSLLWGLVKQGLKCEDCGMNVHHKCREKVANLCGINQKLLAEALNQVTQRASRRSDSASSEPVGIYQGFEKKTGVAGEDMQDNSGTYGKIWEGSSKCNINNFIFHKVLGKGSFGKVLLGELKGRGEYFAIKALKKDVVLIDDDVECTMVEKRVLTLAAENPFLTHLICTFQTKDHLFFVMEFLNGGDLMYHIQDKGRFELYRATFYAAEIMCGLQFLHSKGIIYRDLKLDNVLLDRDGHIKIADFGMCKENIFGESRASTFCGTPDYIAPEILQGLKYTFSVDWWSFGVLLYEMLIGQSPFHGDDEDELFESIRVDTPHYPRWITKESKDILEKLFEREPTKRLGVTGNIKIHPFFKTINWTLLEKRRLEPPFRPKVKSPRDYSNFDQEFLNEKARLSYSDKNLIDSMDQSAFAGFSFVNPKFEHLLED

Ki [1] [nM] | Ratio Ki (Homo sapiens) | Activity [2] | Activity [3] | Activity [4] | Activity [5] | Activity (Lipid bilayer) | SMILES
0.41 | 24 | Active | Active | Active | Active | Active | CCCC(CCC)C(=O)OCC1(CO)C/C(=C\c2ccc3c(ccn3C)c2)C(=O)O1 (stereo not drawn)
0.69 | 19 | Active | Active | Active | Active | Active | CCCC(CCC)C(=O)OCC1(CO)C/C(=C\c2cccc3ccn(C)c23)C(=O)O1 (stereo not drawn)
0.25 | 65 | Active | – | Active | Active | inactive | CCCC(CCC)C(=O)OCC1(CO)C/C(=C\c2cn(C)c3ccccc23)C(=O)O1 (stereo not drawn)
1.55 | 10 | Active | Active | Active | Active | – | CCCC(CCC)C(=O)OCC1(CO)C/C(=C\c2cccc3c2ccn3C)C(=O)O1 (stereo not drawn)
0.87 | 9 | Active | Active | Active | Active | Active | CCCC(CCC)C(=O)OCC1(CO)C/C(=C\c2ccc3ccn(C)c3c2)C(=O)O1 (stereo not drawn)

— ChEMBL document CHEMBL3286272, “Synthesis, biological, and biophysical studies of DAG-indololactones designed as selective activators of RasGRP” (Bioorg Med Chem, 2014)
